ChEMBL document CHEMBL5678814, “Novel Mps1 Kinase Inhibitors with Potent Antitumor Activity” (Mol Cancer Ther, 2016)

How the values were obtained:
[1] = Antiproliferative activity against human NCI-H2110 cells assessed as cell growth inhibition incubated for 96 hrs by crystal violet staining; details: NCI-H2110, 96 h
NCI-H1373 = experiment: Antiproliferative activity against human NCI-H1373 cells assessed as cell growth inhibition incubated for 96 hrs by crystal violet staining; details: NCI-H1373, 96 h
[2] = In vivo inhibition of Mps1 in NMRI mouse assessed as MTD at => 1 mg/kg,po administered twice daily for 2 days and measured after 3 days relative to control; type: functional; details: time 2 day
JeKo-1 = experiment: Antiproliferative activity against human JeKo-1 cells assessed as cell growth inhibition incubated for 96 hrs by MTS assay; type: functional, cell-based; details: JeKo-1, 96 h
NCI-H1650 = experiment: Antiproliferative activity against human NCI-H1650 cells assessed as cell growth inhibition incubated for 96 hrs by crystal violet staining; details: NCI-H1650, 96 h
NCI-H661 = experiment: Antiproliferative activity against human NCI-H661 cells assessed as cell growth inhibition incubated for 96 hrs by MTS assay; type: functional, cell-based; details: NCI-H661, 96 h
NCI-H2452 = experiment: Antiproliferative activity against human NCI-H2452 cells assessed as cell growth inhibition incubated for 96 hrs by crystal violet staining; details: NCI-H2452, 96 h
MDA-MB-231 = experiment: Antiproliferative activity against human MDA-MB-231 cells assessed as cell growth inhibition incubated for 96 hrs by MTS assay; type: functional, cell-based; details: MDA-MB-231, 96 h
KM-H2 = experiment: Antiproliferative activity against human KM-H2 cells assessed as cell growth inhibition incubated for 96 hrs by MTS assay; type: functional, cell-based; details: KM-H2, 96 h
[3] = target: Mast/stem cell growth factor receptor Kit (Homo sapiens, UniProt P10721); experiment: Binding affinity to KIT (unknown origin) assessed as dissociation constant
Mast/stem cell growth factor receptor Kit, sequence (P10721 whole entry): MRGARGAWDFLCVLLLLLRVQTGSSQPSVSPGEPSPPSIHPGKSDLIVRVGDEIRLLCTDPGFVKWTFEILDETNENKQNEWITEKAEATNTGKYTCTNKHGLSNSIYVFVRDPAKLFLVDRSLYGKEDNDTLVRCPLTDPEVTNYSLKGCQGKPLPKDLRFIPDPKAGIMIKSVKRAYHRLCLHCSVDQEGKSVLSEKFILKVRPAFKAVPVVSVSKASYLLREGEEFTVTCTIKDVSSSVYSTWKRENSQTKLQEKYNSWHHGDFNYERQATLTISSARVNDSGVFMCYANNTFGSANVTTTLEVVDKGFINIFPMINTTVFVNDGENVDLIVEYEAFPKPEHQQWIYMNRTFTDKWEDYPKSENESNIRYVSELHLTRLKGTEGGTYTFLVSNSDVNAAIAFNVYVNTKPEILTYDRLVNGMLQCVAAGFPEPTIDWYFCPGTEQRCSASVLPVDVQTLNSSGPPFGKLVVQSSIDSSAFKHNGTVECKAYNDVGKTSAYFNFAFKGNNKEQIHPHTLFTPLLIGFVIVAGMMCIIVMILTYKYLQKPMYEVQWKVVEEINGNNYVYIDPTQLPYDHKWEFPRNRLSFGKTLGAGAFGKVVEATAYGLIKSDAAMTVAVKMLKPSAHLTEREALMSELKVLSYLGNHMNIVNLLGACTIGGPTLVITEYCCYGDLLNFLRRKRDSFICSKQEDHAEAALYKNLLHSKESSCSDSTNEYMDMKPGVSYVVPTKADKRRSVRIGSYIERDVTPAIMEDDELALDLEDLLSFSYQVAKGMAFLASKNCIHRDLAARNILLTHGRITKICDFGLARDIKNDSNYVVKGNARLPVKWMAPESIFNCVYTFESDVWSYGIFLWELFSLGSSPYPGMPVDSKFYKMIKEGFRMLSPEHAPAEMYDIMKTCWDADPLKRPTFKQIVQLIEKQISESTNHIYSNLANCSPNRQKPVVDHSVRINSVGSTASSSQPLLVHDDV

NCI-H28 = experiment: Antiproliferative activity against human NCI-H28 cells assessed as cell growth inhibition incubated for 96 hrs by crystal violet staining; details: NCI-H28, 96 h
HCC70 = experiment: Antiproliferative activity against human HCC70 cells assessed as cell growth inhibition incubated for 96 hrs by MTS assay; type: functional, cell-based; details: HCC70, 96 h
RPMI-2650 = experiment: Antiproliferative activity against human RPMI-2650 cells assessed as cell growth inhibition incubated for 96 hrs by crystal violet staining; details: RPMI-2650, 96 h
NCI-H23 = experiment: Antiproliferative activity against human NCI-H23 cells assessed as cell growth inhibition incubated for 96 hrs by crystal violet staining; details: NCI-H23, 96 h
NCI-H2030 = experiment: Antiproliferative activity against human NCI-H2030 cells assessed as cell growth inhibition incubated for 96 hrs by crystal violet staining; details: NCI-H2030, 96 h
LAPC4 = experiment: Antiproliferative activity against human LAPC4 cells assessed as cell growth inhibition incubated for 96 hrs by MTS assay; type: functional, cell-based; details: LAPC4, 96 h
MDA-MB-453 = experiment: Antiproliferative activity against human MDA-MB-453 cells assessed as cell growth inhibition incubated for 96 hrs by crystal violet staining; details: MDA-MB-453, 96 h
Caco-2 = experiment: Antiproliferative activity against human Caco-2 cells assessed as cell growth inhibition incubated for 96 hrs by crystal violet staining; details: Caco-2, 96 h
A-375 = experiment: Antiproliferative activity against human A-375 cells assessed as cell growth inhibition incubated for 96 hrs by crystal violet staining; details: A-375, 96 h
LoVo = experiment: Antiproliferative activity against human LoVo cells assessed as cell growth inhibition incubated for 96 hrs by crystal violet staining
[4] = Antitumor activity against human A2780cis cells xenografted female athymic NMRI mouse model assessed as T/C ratio at 2.5 mg/kg, po administered twice daily intermittent for 2 days on/5 days off; type: functional; details: time 7 day
MSTO-211H = experiment: Antiproliferative activity against human MSTO-211H cells assessed as cell growth inhibition incubated for 96 hrs by crystal violet staining
[5] = Volume of distribution at steady state in male CD1 mouse plasma at 0.5 mg/kg, iv measured after 24 hrs by LC/-MS/MS analysis; type: ADME, organism-based; details: read-out: Vdss
Outline: (§1)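 Male CD1 mice received a single iv bolus of 0.5 mg/kg in 1% DMSO/99% plasma. Plasma was sampled at 2, 5, 15, 30 and 45 min and at 1, 2, 4, 6, 8 and 24 h, precipitated with ice-cold acetonitrile (1:5), and supernatants were run by LC/MS-MS. Parameters were estimated from plasma concentration data, with AUC by the log-linear trapezoidal rule.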

[6] = Antiproliferative activity against human HBL1 cells assessed as cell growth inhibition incubated for 96 hrs by MTS assay; type: functional, cell-based; details: HBL1, 96 h
[7] = Antiproliferative activity against human A2780cis cells assessed as cell growth inhibition incubated for 96 hrs by crystal violet staining
[8] = Half life in male CD1 mouse plasma at 0.5 mg/kg, iv measured after 24 hrs by LC/-MS/MS analysis; type: ADME, organism-based
Outline: as §1

[9] = target: Phosphatidylinositol 5-phosphate 4-kinase type-2 gamma (Homo sapiens, UniProt Q8TBX8); experiment: Binding affinity to PIP5K2C (unknown origin) assessed as dissociation constant
Phosphatidylinositol 5-phosphate 4-kinase type-2 gamma, sequence (Q8TBX8 whole entry): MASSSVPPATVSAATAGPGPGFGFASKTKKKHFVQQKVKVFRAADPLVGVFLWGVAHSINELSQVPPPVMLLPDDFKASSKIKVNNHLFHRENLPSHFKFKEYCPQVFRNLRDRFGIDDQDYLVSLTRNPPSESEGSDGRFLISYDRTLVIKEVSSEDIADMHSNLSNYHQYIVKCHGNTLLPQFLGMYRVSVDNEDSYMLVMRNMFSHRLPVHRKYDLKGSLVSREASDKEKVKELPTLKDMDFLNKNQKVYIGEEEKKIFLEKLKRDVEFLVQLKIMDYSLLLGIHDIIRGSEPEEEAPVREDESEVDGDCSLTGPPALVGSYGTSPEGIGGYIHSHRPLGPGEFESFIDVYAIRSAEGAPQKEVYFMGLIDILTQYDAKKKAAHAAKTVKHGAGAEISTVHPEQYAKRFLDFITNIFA

SK-MES-1 = experiment: Antiproliferative activity against human SK-MES-1 cells assessed as cell growth inhibition incubated for 96 hrs by MTS assay; type: functional, cell-based; details: SK-MES-1, 96 h
[10] = target: Serine/threonine-protein kinase BRSK2 (Homo sapiens, UniProt Q8IWQ3); experiment: Binding affinity to BRSK2 (unknown origin) assessed as dissociation constant
Serine/threonine-protein kinase BRSK2, sequence (Q8IWQ3 whole entry): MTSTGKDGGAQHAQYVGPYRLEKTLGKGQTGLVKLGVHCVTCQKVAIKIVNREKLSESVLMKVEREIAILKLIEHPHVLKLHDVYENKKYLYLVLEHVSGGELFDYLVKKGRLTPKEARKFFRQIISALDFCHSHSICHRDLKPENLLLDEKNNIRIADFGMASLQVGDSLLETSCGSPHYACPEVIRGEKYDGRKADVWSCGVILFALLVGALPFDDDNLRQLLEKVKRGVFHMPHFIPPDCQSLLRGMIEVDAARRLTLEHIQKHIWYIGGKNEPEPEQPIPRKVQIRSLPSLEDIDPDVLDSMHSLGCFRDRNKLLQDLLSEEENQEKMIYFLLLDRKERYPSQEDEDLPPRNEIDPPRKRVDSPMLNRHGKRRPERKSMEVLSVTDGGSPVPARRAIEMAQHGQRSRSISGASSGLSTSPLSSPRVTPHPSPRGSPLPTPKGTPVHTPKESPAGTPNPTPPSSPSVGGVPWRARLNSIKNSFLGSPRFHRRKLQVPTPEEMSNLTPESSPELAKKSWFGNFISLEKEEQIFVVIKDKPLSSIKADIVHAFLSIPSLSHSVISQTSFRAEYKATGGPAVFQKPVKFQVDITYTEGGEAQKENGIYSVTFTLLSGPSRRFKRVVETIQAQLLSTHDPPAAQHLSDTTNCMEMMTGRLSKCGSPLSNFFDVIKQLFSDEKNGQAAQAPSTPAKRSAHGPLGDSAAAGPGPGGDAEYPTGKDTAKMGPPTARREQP

RD = experiment: Antiproliferative activity against human RD cells assessed as cell growth inhibition incubated for 96 hrs by MTS assay; type: functional, cell-based
CAL-33 = experiment: Antiproliferative activity against human CAL-33 cells assessed as cell growth inhibition incubated for 96 hrs by crystal violet staining; details: CAL-33, 96 h
Rh41 = experiment: Antiproliferative activity against human Rh41 cells assessed as cell growth inhibition incubated for 96 hrs by MTS assay; type: functional, cell-based; details: Rh41, 96 h
[11] = Oral bioavailability in male Wistar rat plasma at 0.5 mg/kg measured after 24 hrs by LC/-MS/MS analysis; type: ADME, organism-based
NCI-H2052 = experiment: Antiproliferative activity against human NCI-H2052 cells assessed as cell growth inhibition incubated for 96 hrs by crystal violet staining; details: NCI-H2052, 96 h

COc1cc(S(C)(=O)=O)ccc1Nc1nc2ccc(-c3ccc(NC(=O)[C@H](C)c4ccc(F)cc4)cc3)cn2n1 [BAY-1161909]
IC50 [1]: 280 nM
IC50 (NCI-H1373): 190 nM
MED [2]: >=40%
IC50 (JeKo-1): 65 nM
IC50 (NCI-H1650): 130 nM
IC50 (NCI-H661): 260 nM
IC50 (NCI-H2452): 120 nM
IC50 (MDA-MB-231): 110 nM
IC50 (KM-H2): 220 nM
Kd [3]: 370 nM
IC50 (NCI-H28): 110 nM
IC50 (HCC70): 87 nM
IC50 (RPMI-2650): 51 nM
IC50 (NCI-H23): 91 nM
IC50 (NCI-H2030): 700 nM
IC50 (LAPC4): 130 nM
IC50 (MDA-MB-453): > 3000 nM
IC50 (Caco-2): 1800 nM
IC50 (A-375): 100 nM
IC50 (LoVo): 95 nM
T/C [4]: 0.43
IC50 (MSTO-211H): 70 nM
Vd [5]: 3.4 L/kg
IC50 [6]: 110 nM
IC50 [7]: 60 nM
half-life [8]: 4.9 h
Kd [9]: 280 nM
IC50 (SK-MES-1): 210 nM
Kd [10]: 40000 nM
IC50 (RD): 260 nM
IC50 (CAL-33): 110 nM
IC50 (Rh41): 150 nM
bioavailability [11]: 49%
IC50 (NCI-H2052): 96 nM
